# Key:
# human TLR8 = target: T1, human TLR8 (Homo sapiens, UniProt Q9NR97); assay: SEAP reporter gene detection assay in HEK-Blue TLR8 cells; type: cell-based; details: 0 to 20 μM, 24 hours
# T1 sequence (Q9NR97 27-1041): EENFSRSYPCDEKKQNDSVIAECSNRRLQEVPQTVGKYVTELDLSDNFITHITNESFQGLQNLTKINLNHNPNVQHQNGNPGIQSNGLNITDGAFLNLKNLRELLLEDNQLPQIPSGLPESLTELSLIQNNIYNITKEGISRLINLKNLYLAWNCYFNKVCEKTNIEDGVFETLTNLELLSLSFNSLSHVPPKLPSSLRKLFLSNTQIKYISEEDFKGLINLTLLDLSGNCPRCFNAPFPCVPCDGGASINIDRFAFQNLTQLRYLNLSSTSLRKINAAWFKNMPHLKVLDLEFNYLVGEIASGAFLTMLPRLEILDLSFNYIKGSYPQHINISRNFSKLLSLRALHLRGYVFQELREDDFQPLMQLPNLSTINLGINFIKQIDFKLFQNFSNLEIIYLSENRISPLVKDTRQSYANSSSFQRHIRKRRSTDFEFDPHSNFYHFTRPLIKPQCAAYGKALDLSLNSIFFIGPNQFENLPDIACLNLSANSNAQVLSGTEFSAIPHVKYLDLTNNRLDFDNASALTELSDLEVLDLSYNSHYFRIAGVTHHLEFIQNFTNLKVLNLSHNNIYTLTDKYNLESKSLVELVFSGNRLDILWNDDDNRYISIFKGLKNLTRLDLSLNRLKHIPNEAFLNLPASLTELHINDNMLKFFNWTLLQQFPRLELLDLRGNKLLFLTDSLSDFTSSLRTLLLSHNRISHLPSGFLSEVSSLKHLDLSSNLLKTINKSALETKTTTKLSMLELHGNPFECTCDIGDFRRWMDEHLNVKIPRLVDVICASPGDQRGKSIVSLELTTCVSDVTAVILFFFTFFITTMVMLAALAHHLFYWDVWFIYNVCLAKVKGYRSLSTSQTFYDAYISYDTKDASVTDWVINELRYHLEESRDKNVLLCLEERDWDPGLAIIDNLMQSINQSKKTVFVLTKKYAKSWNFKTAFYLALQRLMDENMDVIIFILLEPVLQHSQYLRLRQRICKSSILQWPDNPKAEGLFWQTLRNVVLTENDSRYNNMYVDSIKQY
# How it was run: (§1)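 HEK 293 cells stably carrying the human TLR and a SEAP reporter, 4 × 10^4/well, grown 24 h. Then 24 h in Opti-MEM/0.5% FBS with test compound. Positive controls: poly(I:C) 0–10.9 μg/ml (TLR3), LPS 0–36.5 ng/ml (TLR4), FLA-BS 0–10 μg/ml (TLR5), R848 0–6 μg/ml (TLR7, TLR8). Supernatant heated 30 min at 65°C, then CSPD substrate added; luminescence read after 20 min.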
# NF-κB = assay: U937 NF-κB–GFP reporter assay; type: cell-based, human; details: U937 cells
# hTLR1 and hTLR2 = hTLR1 and hTLR2 (Homo sapiens, UniProt O60603+Q15399); assay: SEC-LS assay of TLR1/2 heterodimer formation; type: biochemical; details: CU-T12-9 0 to 40 μM or Pam3CSK4 260 nM (400 ng/ml)
# hTLR1 and hTLR2, sequence (Q15399 25-580 limits assumed): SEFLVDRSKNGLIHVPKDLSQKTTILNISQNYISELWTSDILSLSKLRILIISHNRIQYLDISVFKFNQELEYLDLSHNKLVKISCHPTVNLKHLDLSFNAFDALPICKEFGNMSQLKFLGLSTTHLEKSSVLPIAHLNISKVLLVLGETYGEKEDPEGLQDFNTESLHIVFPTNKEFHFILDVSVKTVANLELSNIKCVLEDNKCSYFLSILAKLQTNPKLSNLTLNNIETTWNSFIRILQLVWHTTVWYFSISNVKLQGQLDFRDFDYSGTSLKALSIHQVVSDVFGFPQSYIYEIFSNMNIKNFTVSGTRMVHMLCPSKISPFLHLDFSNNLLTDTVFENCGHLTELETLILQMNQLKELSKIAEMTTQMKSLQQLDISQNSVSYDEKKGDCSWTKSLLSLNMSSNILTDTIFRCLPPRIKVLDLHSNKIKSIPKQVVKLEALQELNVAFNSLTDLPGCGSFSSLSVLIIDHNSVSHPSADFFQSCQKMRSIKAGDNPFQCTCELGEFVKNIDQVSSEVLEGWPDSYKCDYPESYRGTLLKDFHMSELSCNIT
# hTLR1 and hTLR2, sequence (O60603 21-588 limits assumed): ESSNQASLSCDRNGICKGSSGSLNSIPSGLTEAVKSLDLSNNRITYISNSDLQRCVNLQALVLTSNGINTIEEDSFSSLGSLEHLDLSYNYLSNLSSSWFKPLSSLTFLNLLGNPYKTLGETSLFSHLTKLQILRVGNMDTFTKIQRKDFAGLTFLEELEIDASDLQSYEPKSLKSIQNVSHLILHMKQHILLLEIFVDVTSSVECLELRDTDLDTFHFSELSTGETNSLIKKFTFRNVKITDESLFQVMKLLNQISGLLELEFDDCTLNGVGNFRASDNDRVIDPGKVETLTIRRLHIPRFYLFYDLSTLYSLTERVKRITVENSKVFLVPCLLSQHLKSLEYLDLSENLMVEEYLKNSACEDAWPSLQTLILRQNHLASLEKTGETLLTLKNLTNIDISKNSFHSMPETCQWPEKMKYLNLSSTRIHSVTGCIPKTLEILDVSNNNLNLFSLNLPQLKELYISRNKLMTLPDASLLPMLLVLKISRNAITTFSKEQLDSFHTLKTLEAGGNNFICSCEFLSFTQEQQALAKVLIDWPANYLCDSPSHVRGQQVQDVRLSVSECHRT
# How it was run: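 Human TLR2 in PBS pH 7.4 preincubated 2 h at RT with test compound or Pam3CSK4. Equimolar hTLR1 then added (final about 10 μM each) for 2 h at 37°C. Both proteins were baculovirus/insect-cell products. Samples filtered (0.1 μm) and run on size-exclusion column in PBS at 1 ml/min. Detection by in-line multi-angle light scattering, refractive index and UV.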
# human TLR5 = human TLR5 (Homo sapiens, UniProt O60602); assay: SEAP reporter gene detection assay in HEK-Blue TLR5 cells; type: cell-based; details: 0 to 20 μM, 24 hours
# human TLR5, sequence (O60602 21-858): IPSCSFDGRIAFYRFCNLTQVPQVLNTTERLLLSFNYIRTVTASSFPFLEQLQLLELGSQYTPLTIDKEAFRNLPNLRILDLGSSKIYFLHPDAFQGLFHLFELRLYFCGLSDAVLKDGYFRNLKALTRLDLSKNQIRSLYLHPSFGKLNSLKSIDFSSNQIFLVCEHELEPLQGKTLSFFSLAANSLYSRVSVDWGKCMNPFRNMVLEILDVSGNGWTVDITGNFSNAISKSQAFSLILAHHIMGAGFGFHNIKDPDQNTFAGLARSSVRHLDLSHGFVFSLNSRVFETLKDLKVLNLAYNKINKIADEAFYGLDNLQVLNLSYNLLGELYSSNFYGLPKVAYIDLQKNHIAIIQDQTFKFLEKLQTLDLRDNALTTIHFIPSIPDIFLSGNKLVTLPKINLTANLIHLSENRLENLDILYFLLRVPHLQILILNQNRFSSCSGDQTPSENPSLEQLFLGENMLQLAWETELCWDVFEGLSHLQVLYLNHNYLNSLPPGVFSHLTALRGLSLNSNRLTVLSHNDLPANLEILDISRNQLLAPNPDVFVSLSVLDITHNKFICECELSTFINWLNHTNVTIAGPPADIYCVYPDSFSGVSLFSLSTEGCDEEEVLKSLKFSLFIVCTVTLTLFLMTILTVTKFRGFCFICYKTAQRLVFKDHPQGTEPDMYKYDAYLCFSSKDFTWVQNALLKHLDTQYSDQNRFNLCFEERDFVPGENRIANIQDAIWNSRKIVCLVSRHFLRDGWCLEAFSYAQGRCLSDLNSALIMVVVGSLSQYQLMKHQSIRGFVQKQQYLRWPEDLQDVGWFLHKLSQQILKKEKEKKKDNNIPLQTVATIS
# How it was run: as §1
# human TLR3 = target: T2, human TLR3 (Homo sapiens, UniProt O15455); assay: SEAP reporter gene detection assay in HEK-Blue TLR3 cells; type: cell-based; details: 0 to 20 μM, 24 hours
# T2 sequence (O15455 24-904): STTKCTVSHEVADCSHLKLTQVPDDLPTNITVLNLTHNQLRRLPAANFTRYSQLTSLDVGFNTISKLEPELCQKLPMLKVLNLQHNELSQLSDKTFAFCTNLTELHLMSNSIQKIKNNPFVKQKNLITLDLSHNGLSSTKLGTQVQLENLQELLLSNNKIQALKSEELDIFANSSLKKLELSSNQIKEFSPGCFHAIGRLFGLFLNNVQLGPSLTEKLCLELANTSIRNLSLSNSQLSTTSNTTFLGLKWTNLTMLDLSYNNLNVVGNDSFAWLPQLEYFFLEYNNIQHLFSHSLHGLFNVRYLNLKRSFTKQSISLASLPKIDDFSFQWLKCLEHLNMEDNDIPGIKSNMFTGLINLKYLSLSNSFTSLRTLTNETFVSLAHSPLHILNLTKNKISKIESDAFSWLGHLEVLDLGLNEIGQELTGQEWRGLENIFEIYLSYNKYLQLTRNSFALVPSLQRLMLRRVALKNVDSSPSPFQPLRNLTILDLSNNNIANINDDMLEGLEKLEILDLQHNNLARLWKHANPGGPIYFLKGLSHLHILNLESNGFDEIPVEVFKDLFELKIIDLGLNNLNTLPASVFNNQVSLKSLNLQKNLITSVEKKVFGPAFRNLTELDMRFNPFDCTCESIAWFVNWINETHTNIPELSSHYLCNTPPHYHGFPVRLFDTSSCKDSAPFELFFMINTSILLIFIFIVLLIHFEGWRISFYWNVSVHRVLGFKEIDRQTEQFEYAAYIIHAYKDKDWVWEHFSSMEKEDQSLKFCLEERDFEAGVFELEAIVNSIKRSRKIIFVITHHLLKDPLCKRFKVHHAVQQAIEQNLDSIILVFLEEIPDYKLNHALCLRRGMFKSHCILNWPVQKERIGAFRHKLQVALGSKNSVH
# How it was run: as §1
# [1] = tested on: primary rat macrophage cells; assay: Primary peritoneal macrophage NO activation assay; type: cell-based; details: 24 hours
# How it was run: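 Peritoneal cells from Sprague-Dawley rats collected by HBSS lavage, then red cells lysed. Seeded at 40,000/well in Iscove's medium with 10% FBS; adhered 2 h; non-adherent cells washed off; cultured overnight. Serum-free Iscove's then given with test compound, or 66 nM Pam3CSK4, for 24 h. Supernatant nitrite measured by diaminonaphthalene fluorescence.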
compound,measurement,setting,value
"CNc1ccc([N+](=O)[O-])cc1-n1cnc(-c2ccc(C(F)(F)F)cc2)c1 [CU-T12-9, N-methyl-4-nitro-2-(4-(4-(trifluoromethyl)phenyl)-1H-imidazol-1-yl)aniline]","activation of SEAP signaling, TLR8",human TLR8,not in other TLR-overexpressing cells
same,NF-κB activation,"NF-κB; 5 μM, 24 hours",comparable activation to 66 nM (100 ng/ml) Pam3CSK4
same,NF-κB activation,NF-κB; 20 μM (GA even up to 100 μM),excellent NF-κB activation
same,TLR1/2 heterodimer formation,hTLR1 and hTLR2,Heterodimer formation was detected
same,"activation of SEAP signaling, TLR5",human TLR5,not in other TLR-overexpressing cells
same,"activation of SEAP signaling, TLR3",human TLR3,not in other TLR-overexpressing cells
same,NO production,[1],efficiently triggered NO production

# — article PMC4474499 (Science Advances, 2015)
